In ChEMBL document CHEMBL2429859, “Inhibiting aberrant signal transducer and activator of transcription protein activation with tetrapodal, small molecule Src homology 2 domain binders: promising agents against multiple myeloma” (J Med Chem, 2013):
Active and inactive are the calls of the source. No cut-off for these calls is given here.

Experiments:
RPMI-8226 [1] = experiment: Cytotoxicity against human RPMI8226 cells assessed as inhibition of cell viability after 72 hrs by MTT assay; assay type: functional, cell-based
Procedure, shortened: (§1)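 Myeloma lines were seeded at 1-3 x 10^4 cells per well onto compound or vehicle, in triplicate, and cultured 72 h at 37 °C in 5% CO2. Viability was measured colorimetrically by MTT assay relative to DMSO control. EC50 was fitted to a standard dose-response curve where applicable.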

[2] = target: T1, Signal transducer and activator of transcription 3 (Homo sapiens, UniProt P40763); experiment: Inhibition of Stat3 in human JJN-3 cells assessed as downregulation of survivin protein expression; assay type: cell-based
T1 sequence (P40763 whole entry): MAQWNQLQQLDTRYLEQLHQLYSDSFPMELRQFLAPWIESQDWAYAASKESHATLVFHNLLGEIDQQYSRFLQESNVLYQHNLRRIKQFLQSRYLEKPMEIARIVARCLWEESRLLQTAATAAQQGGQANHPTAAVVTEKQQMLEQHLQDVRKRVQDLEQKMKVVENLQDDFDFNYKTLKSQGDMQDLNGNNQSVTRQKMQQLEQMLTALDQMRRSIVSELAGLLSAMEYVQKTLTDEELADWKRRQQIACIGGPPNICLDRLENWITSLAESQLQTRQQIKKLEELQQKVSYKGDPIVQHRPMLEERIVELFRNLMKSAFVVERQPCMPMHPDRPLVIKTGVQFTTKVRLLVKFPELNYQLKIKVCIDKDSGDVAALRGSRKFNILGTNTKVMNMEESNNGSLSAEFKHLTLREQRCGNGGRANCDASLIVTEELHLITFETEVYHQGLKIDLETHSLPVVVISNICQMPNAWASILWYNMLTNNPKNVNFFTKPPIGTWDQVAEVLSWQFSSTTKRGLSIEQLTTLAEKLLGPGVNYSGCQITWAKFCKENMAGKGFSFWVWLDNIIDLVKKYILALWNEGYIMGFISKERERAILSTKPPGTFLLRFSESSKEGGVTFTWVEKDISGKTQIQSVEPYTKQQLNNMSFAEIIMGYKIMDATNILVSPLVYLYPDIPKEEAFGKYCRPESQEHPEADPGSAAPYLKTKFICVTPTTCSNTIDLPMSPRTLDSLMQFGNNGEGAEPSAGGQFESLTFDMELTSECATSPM
Procedure, shortened: (§2)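 Treated cells were washed in cold PBS and lysed 30 min on ice in Tris-HCl pH 7.4/NaCl/EDTA/1% NP-40 with PMSF, vanadate and protease inhibitors. Lysates were Bradford-normalized, and 10-30 µg protein was run on 7-10% SDS-PAGE and transferred to PVDF. Blots were blocked in 5% BSA/TBST, probed overnight at 4 °C, then with HRP secondary, and detected by ECL.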

OCI-AML2 = experiment: Cytotoxicity against human OCI-AML2 cells assessed as cell viability after 72 hrs by MTS assay; assay type: functional, cell-based; conditions: OCI-AML2, 72 h
Procedure, shortened: (§3)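 Cells were seeded at 1-3 x 10^4 per well into wells already holding compound or vehicle, in triplicate. Incubation was 72 h at 37 °C in 5% CO2. Viability was read by MTS colorimetry relative to DMSO control, and EC50 was fitted to a standard dose-response curve where applicable.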

JJN-3 = experiment: Cytotoxicity against human JJN-3 cells assessed as inhibition of cell viability after 72 hrs by MTT assay; assay type: functional, cell-based; procedure, shortened: as §1
[3] = target: T1, Signal transducer and activator of transcription 3; experiment: Inhibition of Stat3-mediated luciferase expression in human XG6 cells after 6 hrs; assay type: cell-based
Procedure, shortened: (§4)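 Myeloma cells stably carried a Stat3-driven firefly luciferase reporter (puromycin-selected) and a CMV-driven Renilla luciferase internal control (hygromycin-selected), each selected for 2 weeks. After drug treatment, dual luciferase activity was read as relative luciferase units, firefly/Renilla.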

[4] = target: T1, Signal transducer and activator of transcription 3; experiment: Competitive binding affinity to Stat3 SH2 domain (unknown origin) using 5-FAM-GpYLPQTV-NH2 as probe assessed as phosphopetide complex formation after 30 mins by fluorescence polarization assay
Procedure, shortened: (§5)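 Fluorescence polarization. Recombinant STAT protein was incubated with the 5-FAM-GpYLPQTV-NH2 peptide probe and inhibitor for 30 min. Polarized fluorescence was plotted against inhibitor concentration, and IC50 was obtained by fitting a dose-response curve.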

[5] = Cytotoxicity against human MDA468 cells assessed as cell viability after 72 hrs by MTS assay; assay type: functional, cell-based; conditions: MDA-MB-468, 72 h; procedure, shortened: as §3
UTMC2 = experiment: Cytotoxicity against human UTMC2 cells assessed as inhibition of cell viability after 72 hrs by MTT assay; assay type: functional, cell-based; procedure, shortened: as §1
SK-MM-2 = experiment: Cytotoxicity against human SKMM-2 cells assessed as inhibition of cell viability after 72 hrs by MTT assay; assay type: functional, cell-based; procedure, shortened: as §1
[6] = target: T2, Signal transducer and activator of transcription 1-alpha/beta (Homo sapiens) (UniProt P42224); experiment: Inhibition of IFNgamma-induced Stat1 phosphorylation in serum-starved human U937 cells at 10 to 20 uM incubated for 4 hrs prior to IFNgamma induction measured after 15 mins by phopsho-flow cytometric analysis; assay type: cell-based; conditions: U-937
T2 sequence (whole entry): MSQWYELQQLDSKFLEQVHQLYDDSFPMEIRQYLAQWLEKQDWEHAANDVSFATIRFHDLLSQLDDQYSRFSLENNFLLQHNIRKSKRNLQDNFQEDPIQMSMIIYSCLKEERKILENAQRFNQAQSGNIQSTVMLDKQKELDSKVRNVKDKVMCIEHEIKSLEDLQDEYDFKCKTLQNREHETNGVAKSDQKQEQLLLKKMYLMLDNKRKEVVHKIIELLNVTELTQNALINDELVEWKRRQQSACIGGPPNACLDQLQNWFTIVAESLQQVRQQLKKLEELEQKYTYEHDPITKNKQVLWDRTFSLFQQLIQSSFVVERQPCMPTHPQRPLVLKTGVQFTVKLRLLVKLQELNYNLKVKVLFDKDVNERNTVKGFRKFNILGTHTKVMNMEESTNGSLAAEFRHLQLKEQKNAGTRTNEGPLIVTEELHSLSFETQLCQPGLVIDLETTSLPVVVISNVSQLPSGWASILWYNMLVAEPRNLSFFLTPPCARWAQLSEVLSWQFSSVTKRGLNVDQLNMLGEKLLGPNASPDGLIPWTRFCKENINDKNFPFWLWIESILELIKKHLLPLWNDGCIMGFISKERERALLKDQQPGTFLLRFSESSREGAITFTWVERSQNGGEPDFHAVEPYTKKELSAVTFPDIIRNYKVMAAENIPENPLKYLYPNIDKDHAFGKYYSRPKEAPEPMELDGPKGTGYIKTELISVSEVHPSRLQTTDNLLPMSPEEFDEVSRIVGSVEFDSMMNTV
Procedure, shortened: (§6)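 Serum-starved U937 cells were pretreated with compound for 4 h, then stimulated 15 min with IL-6 (Stat3), GM-CSF (Stat5) or IFN (Stat1). Phosphorylation of each STAT was quantified by phospho-flow cytometry.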

[7] = target: T1, Signal transducer and activator of transcription 3; experiment: Inhibition of Stat3 in human JJN-3 cells assessed as downregulation of c-Myc protein expression after 6 hrs by Western blot analysis; assay type: cell-based; procedure, shortened: as §2
XG7 = experiment: Cytotoxicity against human XG7 cells assessed as inhibition of cell viability after 72 hrs by MTT assay; assay type: functional, cell-based; procedure, shortened: as §1
RPMI-8226 [8] = experiment: Induction of apoptosis in human RPMI8226 cells assessed as transformation of early apoptotic cells to late apoptotic cells measured at 48 hrs by annexin V/propidium iodide staining-based flow cytometric analysis; assay type: functional, cell-based
Procedure, shortened: (§7)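 Apoptosis was measured by flow cytometry of Annexin V and propidium iodide staining. Viable, early apoptotic and late apoptotic cells were scored by quadrant, with time points at 24 and 48 h.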

[9] = target: T1, Signal transducer and activator of transcription 3; experiment: Inhibition of IL-6-induced Stat3 phosphorylation in serum-starved human U937 cells at 10 to 20 uM incubated for 4 hrs prior to IL-6 induction measured after 15 mins by phopsho-flow cytometric analysis; assay type: cell-based; conditions: U-937; procedure, shortened: as §6
[10] = target: T1, Signal transducer and activator of transcription 3; experiment: Inhibition of Stat3 in human JJN-3 cells assessed as downregulation of BCL-xL protein expression; assay type: cell-based; procedure, shortened: as §2
[11] = target: T1, Signal transducer and activator of transcription 3; experiment: Inhibition of Stat3 phosphorylation in human JJN-3 cells after 6 hrs by Western blot analysis; assay type: cell-based; procedure, shortened: as §2
[12] = target: T3, Signal transducer and activator of transcription 1-alpha/beta (Homo sapiens, UniProt P42224); experiment: Binding affinity to Stat1 (unknown origin) using 5-FAM-GpYLPQTV-NH2 as probe assessed as phosphopetide complex formation after 30 mins by fluorescence polarization assay; procedure, shortened: as §5
T3 sequence (P42224 whole entry): T2 sequence (whole entry)

MM1.S = experiment: Cytotoxicity against human MM1S cells assessed as inhibition of cell viability after 72 hrs by MTT assay; assay type: functional, cell-based; procedure, shortened: as §1
[13] = target: T1, Signal transducer and activator of transcription 3; experiment: Inhibition of Stat3-mediated luciferase expression in human 8226 cells after 6 hrs; assay type: cell-based; procedure, shortened: as §4
XG6 = experiment: Cytotoxicity against human XG6 cells assessed as inhibition of cell viability after 72 hrs by MTT assay; assay type: functional, cell-based; procedure, shortened: as §1
NCI-H929 = experiment: Cytotoxicity against human NCI-H929 cells assessed as inhibition of cell viability after 72 hrs by MTT assay; assay type: functional, cell-based; procedure, shortened: as §1
RPMI-8226 [14] = experiment: Induction of apoptosis in human RPMI8226 cells assessed as transformation of viable cells to early apoptotic cells measured at 24 hrs by annexin V/propidium iodide staining-based flow cytometric analysis; assay type: functional, cell-based; procedure, shortened: as §7
DU-145 = experiment: Cytotoxicity against human DU145 cells assessed as cell viability after 72 hrs by MTS assay; assay type: functional, cell-based; conditions: DU-145, 72 h; procedure, shortened: as §3

Compound: Cc1ccc(S(=O)(=O)N(CC(=O)N(Cc2ccc(C3CCCCC3)cc2)c2ccc(C(=O)O)c(O)c2)Cc2ccccc2C(F)(F)F)cc1
- inhibition (RPMI-8226 [1]): Dose-dependent effect
- inhibition [2]: inactive
- IC50 (OCI-AML2): 12 µM
- inhibition (JJN-3): Dose-dependent effect
- inhibition [3]: Dose-dependent effect
- IC50 [4]: 2.8 µM
- IC50 [5]: 11 µM
- inhibition (UTMC2): Dose-dependent effect
- inhibition (SK-MM-2): Dose-dependent effect
- inhibition [6]: Active
- inhibition [7]: Dose-dependent effect
- inhibition (XG7): Dose-dependent effect
- Activity (RPMI-8226 [8]): Dose-dependent effect
- inhibition [9]: Active
- inhibition [10]: inactive
- inhibition [11]: Dose-dependent effect
- IC50 [12]: 5.8 µM
- inhibition (MM1.S): Dose-dependent effect
- inhibition [13]: Dose-dependent effect
- inhibition (XG6): Dose-dependent effect
- inhibition (NCI-H929): Dose-dependent effect
- Activity (RPMI-8226 [14]): Dose-dependent effect
- IC50 (DU-145): 16 µM

Compound: O=C(O)c1ccc(N(Cc2ccc(C3CCCCC3)cc2)C(=O)CN(Cc2ccccc2C(F)(F)F)S(=O)(=O)c2c(F)c(F)c(F)c(F)c2F)cc1O
- inhibition (RPMI-8226 [1]): Dose-dependent effect
- inhibition [2]: inactive
- IC50 (OCI-AML2): 4.6 µM
- inhibition (JJN-3): Dose-dependent effect
- inhibition [3]: Dose-dependent effect
- IC50 [4]: 12.8 µM
- IC50 [5]: 8.1 µM
- inhibition (UTMC2): Dose-dependent effect
- inhibition (SK-MM-2): Dose-dependent effect
- inhibition [6]: Active
- inhibition [7]: Dose-dependent effect
- inhibition (XG7): Dose-dependent effect
- Activity (RPMI-8226 [8]): Dose-dependent effect
- inhibition [9]: Active
- inhibition [10]: inactive
- inhibition [11]: Dose-dependent effect
- IC50 [12]: 10.9 µM
- inhibition (MM1.S): Dose-dependent effect
- inhibition [13]: Dose-dependent effect
- inhibition (XG6): Dose-dependent effect
- inhibition (NCI-H929): Dose-dependent effect
- Activity (RPMI-8226 [14]): Dose-dependent effect
- IC50 (DU-145): 14 µM
